Paper PMC3115441 (Chemical biology & drug design, 2011)
Entries after “also recorded” stand apart in the source; their conditions may differ. Where two headings read alike, the source gives them in different places.

Columns and labels:
[1] = tested on: PCP site of the NMDA receptor complex; assay: [3H]; format: binding, rat
Method in brief: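 Washed rat forebrain homogenate (30 ug/mL protein) in 10 mM HEPES, pH 7.4, with 1 nM (+)-[3H]MK-801, 100 uM glutamate, 30 uM glycine and varied competitor concentrations. Nonspecific binding was set with 30 uM (+)-MK-801. Incubation ran 2 h at room temperature, then vacuum filtration onto GF/B filters, three buffer washes and scintillation counting.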

[2] = target: Serotonin 2A (5-HT2A) (Homo sapiens, UniProt P28223); assay: NIMH-PDSP radioligand binding, 5-HT2A
Serotonin 2A (5-HT2A), sequence (P28223 whole entry): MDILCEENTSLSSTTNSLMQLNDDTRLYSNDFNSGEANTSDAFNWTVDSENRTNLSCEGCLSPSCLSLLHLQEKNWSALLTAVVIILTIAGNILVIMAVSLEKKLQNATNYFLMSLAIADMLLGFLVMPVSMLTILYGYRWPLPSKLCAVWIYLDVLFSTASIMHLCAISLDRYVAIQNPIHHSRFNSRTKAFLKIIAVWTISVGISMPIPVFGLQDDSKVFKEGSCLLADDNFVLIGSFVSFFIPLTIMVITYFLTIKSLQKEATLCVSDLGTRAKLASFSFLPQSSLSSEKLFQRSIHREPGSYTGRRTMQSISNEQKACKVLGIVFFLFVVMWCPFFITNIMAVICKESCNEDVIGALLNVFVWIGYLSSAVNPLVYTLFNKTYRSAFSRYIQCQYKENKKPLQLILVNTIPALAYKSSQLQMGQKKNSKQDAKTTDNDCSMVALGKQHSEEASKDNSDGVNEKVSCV

[3] = target: Dopamine 1 (D1) (Homo sapiens, UniProt P21728); assay: NIMH-PDSP radioligand binding, D1
Dopamine 1 (D1), sequence (P21728 whole entry): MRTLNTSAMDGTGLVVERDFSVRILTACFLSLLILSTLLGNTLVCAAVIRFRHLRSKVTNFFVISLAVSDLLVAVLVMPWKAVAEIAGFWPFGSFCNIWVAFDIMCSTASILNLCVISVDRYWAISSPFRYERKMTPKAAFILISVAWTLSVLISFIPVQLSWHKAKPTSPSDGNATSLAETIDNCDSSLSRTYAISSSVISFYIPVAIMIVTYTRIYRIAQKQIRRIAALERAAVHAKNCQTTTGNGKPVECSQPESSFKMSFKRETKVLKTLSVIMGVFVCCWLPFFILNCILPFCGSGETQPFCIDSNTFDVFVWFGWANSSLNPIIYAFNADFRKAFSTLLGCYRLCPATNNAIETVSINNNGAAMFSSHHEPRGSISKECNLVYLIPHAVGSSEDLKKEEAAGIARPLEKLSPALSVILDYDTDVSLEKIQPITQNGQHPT

[4] = target: Dopamine 2 (D2) (Homo sapiens, UniProt P14416); assay: NIMH-PDSP radioligand binding, D2
Dopamine 2 (D2), sequence (P14416 whole entry): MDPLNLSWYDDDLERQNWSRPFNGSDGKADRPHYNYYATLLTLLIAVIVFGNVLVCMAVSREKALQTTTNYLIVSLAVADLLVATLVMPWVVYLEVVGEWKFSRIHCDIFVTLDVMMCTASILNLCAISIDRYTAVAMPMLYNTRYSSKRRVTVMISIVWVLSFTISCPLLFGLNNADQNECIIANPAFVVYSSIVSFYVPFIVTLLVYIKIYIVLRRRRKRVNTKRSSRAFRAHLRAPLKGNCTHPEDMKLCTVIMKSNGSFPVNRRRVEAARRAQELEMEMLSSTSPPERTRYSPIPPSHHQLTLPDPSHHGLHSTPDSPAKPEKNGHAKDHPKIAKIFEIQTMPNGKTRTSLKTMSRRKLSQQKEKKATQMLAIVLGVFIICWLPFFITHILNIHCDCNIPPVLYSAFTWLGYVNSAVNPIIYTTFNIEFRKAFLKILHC

[5] = target: Dopamine Transporter (DAT) (Homo sapiens, UniProt Q01959); assay: NIMH-PDSP radioligand binding, DAT
Dopamine Transporter (DAT), sequence (Q01959 whole entry): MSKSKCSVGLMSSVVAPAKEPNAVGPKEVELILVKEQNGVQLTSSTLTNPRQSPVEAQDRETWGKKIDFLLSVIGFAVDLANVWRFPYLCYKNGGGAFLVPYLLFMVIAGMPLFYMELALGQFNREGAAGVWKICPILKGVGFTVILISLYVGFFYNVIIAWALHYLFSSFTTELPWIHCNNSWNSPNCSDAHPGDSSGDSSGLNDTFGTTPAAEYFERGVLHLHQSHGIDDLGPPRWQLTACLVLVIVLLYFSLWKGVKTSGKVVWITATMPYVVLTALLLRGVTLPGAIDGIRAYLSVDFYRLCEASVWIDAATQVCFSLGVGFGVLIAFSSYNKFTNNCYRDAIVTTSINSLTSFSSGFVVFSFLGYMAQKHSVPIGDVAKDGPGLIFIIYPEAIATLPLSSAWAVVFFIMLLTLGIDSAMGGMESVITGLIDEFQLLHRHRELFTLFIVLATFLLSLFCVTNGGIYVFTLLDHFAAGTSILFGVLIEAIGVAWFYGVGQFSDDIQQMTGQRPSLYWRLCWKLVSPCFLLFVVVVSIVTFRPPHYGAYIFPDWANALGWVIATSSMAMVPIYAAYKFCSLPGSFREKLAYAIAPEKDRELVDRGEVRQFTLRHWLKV

[6] = target: κ- opioid receptors (KOR) (Rattus norvegicus, UniProt P34975); assay: NIMH-PDSP radioligand binding, KOR
κ- opioid receptors (KOR), sequence (P34975 whole entry): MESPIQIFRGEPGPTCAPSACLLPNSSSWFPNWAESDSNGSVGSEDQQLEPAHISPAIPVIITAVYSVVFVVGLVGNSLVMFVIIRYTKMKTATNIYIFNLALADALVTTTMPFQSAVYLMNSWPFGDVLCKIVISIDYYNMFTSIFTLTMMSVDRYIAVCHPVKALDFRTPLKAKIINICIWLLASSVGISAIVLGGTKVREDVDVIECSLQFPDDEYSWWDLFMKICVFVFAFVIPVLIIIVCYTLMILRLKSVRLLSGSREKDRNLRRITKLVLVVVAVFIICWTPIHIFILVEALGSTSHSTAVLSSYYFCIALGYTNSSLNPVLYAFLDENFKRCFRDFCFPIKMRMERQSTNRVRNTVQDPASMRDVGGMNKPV

[7] = target: μ- opioid receptors (MOR) (Homo sapiens, UniProt P35372); assay: NIMH-PDSP radioligand binding, MOR
μ- opioid receptors (MOR), sequence (P35372 whole entry): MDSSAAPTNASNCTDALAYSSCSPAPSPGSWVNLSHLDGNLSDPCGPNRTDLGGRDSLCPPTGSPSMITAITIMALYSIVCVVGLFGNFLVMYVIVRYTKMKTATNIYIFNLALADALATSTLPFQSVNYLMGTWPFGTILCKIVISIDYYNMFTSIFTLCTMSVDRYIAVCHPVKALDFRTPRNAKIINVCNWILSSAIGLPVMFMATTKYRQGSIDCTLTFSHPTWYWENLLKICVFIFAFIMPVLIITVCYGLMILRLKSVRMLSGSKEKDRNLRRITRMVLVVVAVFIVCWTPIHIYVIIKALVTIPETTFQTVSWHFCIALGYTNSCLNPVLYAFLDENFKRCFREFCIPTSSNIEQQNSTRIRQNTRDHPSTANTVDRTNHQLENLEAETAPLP

[8] = target: Norepinephrine Transporter (NET) (Homo sapiens, UniProt P23975); assay: NIMH-PDSP radioligand binding, NET
Norepinephrine Transporter (NET), sequence (P23975 whole entry): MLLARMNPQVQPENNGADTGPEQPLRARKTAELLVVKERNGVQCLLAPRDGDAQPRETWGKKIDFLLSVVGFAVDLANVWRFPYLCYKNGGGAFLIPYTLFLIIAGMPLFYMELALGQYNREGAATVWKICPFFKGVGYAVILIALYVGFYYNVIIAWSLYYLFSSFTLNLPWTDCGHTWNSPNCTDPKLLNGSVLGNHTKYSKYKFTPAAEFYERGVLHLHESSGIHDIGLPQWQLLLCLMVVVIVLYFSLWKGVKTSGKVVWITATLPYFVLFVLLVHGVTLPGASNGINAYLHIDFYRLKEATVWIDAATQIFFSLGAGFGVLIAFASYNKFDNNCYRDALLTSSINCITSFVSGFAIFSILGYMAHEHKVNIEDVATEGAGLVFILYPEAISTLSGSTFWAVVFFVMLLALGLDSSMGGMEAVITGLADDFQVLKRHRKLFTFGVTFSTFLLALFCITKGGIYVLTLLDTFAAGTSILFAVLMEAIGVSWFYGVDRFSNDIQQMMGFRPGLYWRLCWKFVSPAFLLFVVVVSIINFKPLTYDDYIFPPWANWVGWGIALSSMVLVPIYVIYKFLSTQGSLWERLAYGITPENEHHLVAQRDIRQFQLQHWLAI

[9] = target: Serotonin Transporter (SERT) (Homo sapiens, UniProt P31645); assay: NIMH-PDSP radioligand binding, SERT
Serotonin Transporter (SERT), sequence (P31645 whole entry): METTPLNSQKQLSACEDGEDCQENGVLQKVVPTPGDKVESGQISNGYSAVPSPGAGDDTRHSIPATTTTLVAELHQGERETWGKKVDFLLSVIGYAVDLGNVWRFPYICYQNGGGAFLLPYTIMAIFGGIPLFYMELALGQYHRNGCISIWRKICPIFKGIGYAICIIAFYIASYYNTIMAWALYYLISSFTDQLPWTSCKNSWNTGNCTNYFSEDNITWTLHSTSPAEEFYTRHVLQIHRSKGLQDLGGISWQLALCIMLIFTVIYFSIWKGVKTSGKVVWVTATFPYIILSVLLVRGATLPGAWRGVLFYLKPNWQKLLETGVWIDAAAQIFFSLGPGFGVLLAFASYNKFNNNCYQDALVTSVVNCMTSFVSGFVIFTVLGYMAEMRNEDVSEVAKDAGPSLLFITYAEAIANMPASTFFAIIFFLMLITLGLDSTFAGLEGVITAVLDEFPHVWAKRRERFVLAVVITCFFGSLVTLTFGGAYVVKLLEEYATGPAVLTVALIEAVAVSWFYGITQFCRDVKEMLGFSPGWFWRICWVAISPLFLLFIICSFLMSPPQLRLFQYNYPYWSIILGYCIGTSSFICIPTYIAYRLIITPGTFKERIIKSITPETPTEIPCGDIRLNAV

[10] = target: Sigma1 (Rattus norvegicus, UniProt Q9R0C9); assay: NIMH-PDSP radioligand binding, Sigma-1
Sigma1, sequence (Q9R0C9 whole entry): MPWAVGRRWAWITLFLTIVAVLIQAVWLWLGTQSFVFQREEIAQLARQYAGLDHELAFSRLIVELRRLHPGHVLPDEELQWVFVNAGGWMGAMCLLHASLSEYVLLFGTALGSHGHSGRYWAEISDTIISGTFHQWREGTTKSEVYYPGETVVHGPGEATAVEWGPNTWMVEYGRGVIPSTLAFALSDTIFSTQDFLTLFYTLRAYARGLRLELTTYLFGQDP

[11] = target: T1, Sigma2 (Rattus norvegicus, UniProt Q5U3Y7); assay: NIMH-PDSP radioligand binding, Sigma-2
T1 sequence (Q5U3Y7 1-176): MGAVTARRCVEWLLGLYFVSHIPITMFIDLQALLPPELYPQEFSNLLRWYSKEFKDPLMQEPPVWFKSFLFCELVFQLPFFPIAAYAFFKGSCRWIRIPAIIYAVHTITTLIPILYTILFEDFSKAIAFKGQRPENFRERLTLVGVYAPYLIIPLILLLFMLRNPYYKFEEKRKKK

[12] = tested on: MES-induced seizures; assay: Maximal electroshock; format: in vivo, mice; details: for MES (30) N/F, animals active over tested: 30 mg/kg i.p.; for MES (100) N/F, animals active over tested: 100 mg/kg i.p.; for MES neuroprotective activity (in words): mouse, in vivo; for MES (300) N/F, animals active over tested: 300 mg/kg i.p.
Method in brief: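 Mice received test compound i.p. at 30, 100 or 300 mg/kg in 0.01 ml/g and were tested at various intervals after dosing. Corneal electrodes primed with 0.5% tetracaine HCl electrolyte delivered 60 Hz alternating current, 50 mA, for 0.2 s. An animal counted as protected when the hindlimb tonic extensor component was abolished. Results are scored as animals protected over tested.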

[13] = tested on: Metrazol-induced clonic seizures; assay: Subcutaneous Metrazol seizure threshold test; format: in vivo, mice; details: for scMET (30) N/F, animals active over tested: 30 mg/kg; for scMET (100) N/F, animals active over tested: 100 mg/kg
[14] = tested on: mice; assay: Acute toxicity, minimal motor impairment; format: in vivo; details: for TOX (30) N/F, animals toxic over tested / TOX (65) N/F, animals toxic over tested / TOX (100) N/F, animals toxic over tested / TOX (300) N/F, animals toxic over tested: rotorod; for TOX (30) N/F, animals toxic over tested: 30 mg/kg
[15] = tested on: 6HZ; assay: 6HZ test; format: in vivo; details: 50 mg/kg
[16] = tested on: MES-induced seizures; assay: Anticonvulsant protection test in rats; format: in vivo; details: 30 mg/kg
Method in brief: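 Rats were dosed orally at 30 mg/kg in 0.04 ml/10 g. Corneal electrodes primed with 0.5% tetracaine HCl electrolyte delivered 60 Hz alternating current, 150 mA, for 0.2 s. Protection meant abolition of the hindlimb tonic extensor component of the seizure.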

[17] = tested on: rats; assay: Acute toxicity, minimal motor impairment in rats; format: in vivo; details: 30 mg/kg
[18] = tested on: PCP site of the NMDA receptor complex; details: ref [39], [40]; cited from earlier work
[19] = tested on: MES-induced seizures; details: literature statement, no reference given; cited from earlier work
[20] = read-out: 5HT2A binding affinity, Human Cloned, hot ligand Ketanserin
[21] = read-out: D1 binding affinity, Human Cloned, hot ligand SCH23390
[22] = read-out: D2 binding affinity, Human Cloned, hot ligand N-Methylspiperone
[23] = read-out: DAT binding affinity, Human Cloned, hot ligand WIN35428
[24] = read-out: KOR binding affinity, Rat Cloned, hot ligand U69593
[25] = read-out: MOR binding affinity, Human Cloned, hot ligand DAMGO
[26] = read-out: NET binding affinity, Human Cloned, hot ligand Nisoxetine
[27] = read-out: SERT binding affinity, Human Cloned, hot ligand Citalopram
[28] = read-out: Sigma 1 binding affinity, Rat Brain, hot ligand Pentazocine(+)
[29] = read-out: Sigma 2 binding affinity, Rat C12, hot ligand DTG

Row | SMILES | affinity for NMDA (in words) [1] | Ki [2, 20] [µM] | Ki [3, 21] [µM] | Ki [4, 22] [µM] | Ki [5, 23] [µM] | MES (30) N/F, animals active over tested ([12]; 0.5 h) | MES (30) N/F, animals active over tested ([12]; 4.0 h) | MES (100) N/F, animals active over tested ([12]; 0.5 h) | MES (100) N/F, animals active over tested ([12]; 4.0 h) | scMET (30) N/F, animals active over tested ([13]; 0.5 h) | scMET (30) N/F, animals active over tested ([13]; 4.0 h) | scMET (100) N/F, animals active over tested ([13]; 0.5 h) | scMET (100) N/F, animals active over tested ([13]; 4.0 h) | TOX comments ([14]; 100 mg/kg, 0.5 h) | TOX comments ([14]; 300 mg/kg, 0.5 h) | TOX (30) N/F, animals toxic over tested ([14]; 0.5 h) | TOX (30) N/F, animals toxic over tested ([14]; 4.0 h) | TOX (100) N/F, animals toxic over tested ([14]; 100 mg/kg, 0.5 h) | TOX (100) N/F, animals toxic over tested ([14]; 100 mg/kg, 4.0 h) | TOX (300) N/F, animals toxic over tested ([14]; 300 mg/kg, 0.5 h) | further results
1 | Fc1ccc(C2(NCCN3CCCCC3)CC3CCC2C3)cc1 (stereo not drawn) [Compound 5b] | did not exhibit significant affinity | 8.82 | > 10 | > 10 | 1.23 | 0/1 0/1 | 0/1 0/1 | 2/3 | 0/3 | 0/1 0/1 | 0/1 0/1 | 0/1 0/1 | 0/1 0/1 | Clonic seizures | Death | 0/4 | 0/2 | 3/8 | 0/4 | 4/4 / | Ki [6, 24]: 3.55 µM; Ki [7, 25]: > 10 µM; Ki [8, 26]: > 10 µM; Ki [9, 27]: > 10 µM; Ki [10, 28]: > 10 µM; Ki [11, 29]: > 10 µM; MES neuroprotective activity (in words) [12]: displayed MES neuroprotective activity; TOX comments ([14]; 50 mg/kg, 0.25 h): Clonic seizures; TOX (65) N/F, animals toxic over tested ([14]; 65 mg/kg, 0.5 h): 2/4; 6HZ (50), animals active over tested ([15]; 0.5 h): 0/4; protection in rats (in words) [16]: did not display any protection; toxicity in rats (in words) [17]: did not display any protection or toxicity
2 | Fc1ccc(C2(NCCN3CCOCC3)CC3CCC2C3)cc1 (stereo not drawn) [Compound 5d, 2-(4-Fluorophenyl)-N-(2-morpholinoethyl)bicyclo [2.2.1]heptan-2-amine] | did not exhibit significant affinity |  |  |  |  | 0/1 0/1 | 0/1 0/1 | 2/3 | 0/3 | 0/1 0/1 | 0/1 0/1 | 0/1 0/1 | 0/1 0/1 | Clonic seizures | Loss of righting reflex; also recorded: Death | 0/4 | 0/2 | 1/8 | 0/4 | 4/4 / | Ki [2]: > 10 µM; Ki [3]: > 10 µM; Ki [4]: > 10 µM; Ki [5]: 6.48 µM; Ki [6]: > 10 µM; Ki [7]: > 10 µM; Ki [8]: > 10 µM; Ki [9]: > 10 µM; Ki [10]: > 10 µM; Ki [11]: > 10 µM; MES (300) N/F, animals active over tested ([12]; 0.5 h): 1/1; MES (300) N/F, animals active over tested ([12]; 4.0 h): 0/0; MES neuroprotective activity (in words) [12]: displayed MES neuroprotective activity; TOX comments ([14]; 65 mg/kg, 0.25 h): Clonic seizures; TOX (65) N/F, animals toxic over tested ([14]; 65 mg/kg, 0.5 h): 0/4 0/4; TOX (65) N/F, animals toxic over tested ([14]; 65 mg/kg, 4.0 h): 0/4 0/4; 6HZ (50), animals active over tested ([15]; 0.5 h): 1/4 1/4; 6HZ (50), animals active over tested ([15]; 4.0 h): 1/4 1/4; protection in rats (in words) [16]: did not display any protection; toxicity in rats (in words) [17]: did not display any protection or toxicity
3 | Fc1ccc(C2(NCCN3CCCC3)CC3CCC2C3)cc1 (stereo not drawn) [Compound 5f] |  | > 10 | > 10 | > 10 | 0.226 | 0/1 0/1 | 0/1 0/1 | 1/3 | 0/1 | 0/1 0/1 | 0/1 0/1 | 0/1 0/1 | 0/1 0/1 | Clonic seizures | Death | 0/4 | 0/2 | 5/8 | 0/4 | 4/4 / | % inhibition of 1 nM [3H] (+)-MK-801 ([1]; compound at 10 μM (10,000 nM)): greater than 90%; IC50 ([1]; rat forebrain homogenate, 1 nM (+)-[3H]MK-801): 8.66 ± 2.56 µM; Ki ([1]; read-out: NMDA affinity Ki, calculated by Cheng and Prusoff equation): 5.82 µM; Ki [6, 24]: 2.11 µM; Ki [7, 25]: > 10 µM; Ki [8, 26]: > 10 µM; Ki [9, 27]: 4.61 µM; Ki [10, 28]: > 10 µM; Ki [11, 29]: > 10 µM
4 | CN1CC[C@@]23CCCC[C@@H]2[C@@H]1Cc1ccc(O)cc13 [DX, dextrophan] |  |  |  |  |  |  |  |  |  |  |  |  |  |  |  |  |  |  |  |  | activity / affinity at NMDA (in words) [18]: μM affinity
5 | COc1ccc2c(c1)[C@]13CCCC[C@@H]1[C@H](C2)N(C)CC3 [DXM, dextromethorphan] |  |  |  |  |  |  |  |  |  |  |  |  |  |  |  |  |  |  |  |  | activity / affinity at NMDA (in words) [18]: low activity at NMDA; neuroprotective activity in the MES test (in words) [19]: neuroprotective activity in the MES test
